Test results: ChEMBL document CHEMBL1149321, “Synthesis, radiosynthesis, and biological evaluation of carbon-11 and iodine-123 labeled 2beta-carbomethoxy-3beta-[4'-((Z)-2-haloethenyl)phenyl]tropanes: candidate radioligands for in vivo imaging of the serotonin transporter” (J Med Chem, 2004)
“And” between values parts separate entries of the source, which are not always exact repeats. Identical values can stand only once.

Columns and labels:
[1] = target: T1, Sodium-dependent noradrenaline transporter (Homo sapiens, UniProt P23975); test: In vitro binding affinity against human norepinephrine transporter in human embryonic kidney cell line by using [3H]-[…] radioligand; format: cell-based
T1 sequence (P23975 whole entry): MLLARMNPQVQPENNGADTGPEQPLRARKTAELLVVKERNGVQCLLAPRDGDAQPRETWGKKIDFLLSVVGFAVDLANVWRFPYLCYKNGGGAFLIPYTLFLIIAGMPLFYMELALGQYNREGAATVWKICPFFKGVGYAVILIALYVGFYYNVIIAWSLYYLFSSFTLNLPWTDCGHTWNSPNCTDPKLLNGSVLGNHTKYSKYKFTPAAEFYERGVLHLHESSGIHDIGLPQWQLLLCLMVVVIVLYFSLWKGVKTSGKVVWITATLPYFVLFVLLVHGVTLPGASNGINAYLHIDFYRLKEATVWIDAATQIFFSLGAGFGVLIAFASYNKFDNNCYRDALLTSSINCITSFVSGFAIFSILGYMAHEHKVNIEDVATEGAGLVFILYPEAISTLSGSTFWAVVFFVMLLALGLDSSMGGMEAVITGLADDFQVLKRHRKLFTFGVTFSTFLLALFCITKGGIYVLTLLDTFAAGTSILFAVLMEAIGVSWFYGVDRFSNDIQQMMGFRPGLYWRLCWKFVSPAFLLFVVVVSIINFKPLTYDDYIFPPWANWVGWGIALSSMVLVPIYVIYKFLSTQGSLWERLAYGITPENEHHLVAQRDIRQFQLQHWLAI

[2] = target: T2, Sodium-dependent dopamine transporter (Homo sapiens, UniProt Q01959); test: In vitro binding affinity against human dopamine transporter in dog kidney cell line by using [3H]WIN-35428 as the radiotracer; format: cell-based
T2 sequence (Q01959 whole entry): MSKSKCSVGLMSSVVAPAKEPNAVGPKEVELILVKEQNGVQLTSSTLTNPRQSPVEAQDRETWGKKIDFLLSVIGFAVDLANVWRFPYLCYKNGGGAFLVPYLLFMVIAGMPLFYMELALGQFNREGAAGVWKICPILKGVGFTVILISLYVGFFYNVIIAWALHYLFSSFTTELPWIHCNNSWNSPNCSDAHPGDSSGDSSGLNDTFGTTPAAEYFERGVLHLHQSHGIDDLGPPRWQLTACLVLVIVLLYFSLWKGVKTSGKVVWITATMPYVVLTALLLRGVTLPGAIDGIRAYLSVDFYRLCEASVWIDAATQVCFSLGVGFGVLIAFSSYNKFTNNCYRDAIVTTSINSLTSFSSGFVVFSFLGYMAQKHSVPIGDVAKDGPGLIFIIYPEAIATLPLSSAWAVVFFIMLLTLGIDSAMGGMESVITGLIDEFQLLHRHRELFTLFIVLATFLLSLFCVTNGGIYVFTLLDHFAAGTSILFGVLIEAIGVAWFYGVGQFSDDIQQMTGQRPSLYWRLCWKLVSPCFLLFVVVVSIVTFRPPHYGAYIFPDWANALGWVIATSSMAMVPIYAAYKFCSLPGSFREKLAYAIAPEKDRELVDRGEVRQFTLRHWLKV

[3] = target: Sodium-dependent serotonin transporter (Homo sapiens, UniProt P31645); test: biochemical; format: cell-based, kidney
Chain of Sodium-dependent serotonin transporter (P31645 whole entry): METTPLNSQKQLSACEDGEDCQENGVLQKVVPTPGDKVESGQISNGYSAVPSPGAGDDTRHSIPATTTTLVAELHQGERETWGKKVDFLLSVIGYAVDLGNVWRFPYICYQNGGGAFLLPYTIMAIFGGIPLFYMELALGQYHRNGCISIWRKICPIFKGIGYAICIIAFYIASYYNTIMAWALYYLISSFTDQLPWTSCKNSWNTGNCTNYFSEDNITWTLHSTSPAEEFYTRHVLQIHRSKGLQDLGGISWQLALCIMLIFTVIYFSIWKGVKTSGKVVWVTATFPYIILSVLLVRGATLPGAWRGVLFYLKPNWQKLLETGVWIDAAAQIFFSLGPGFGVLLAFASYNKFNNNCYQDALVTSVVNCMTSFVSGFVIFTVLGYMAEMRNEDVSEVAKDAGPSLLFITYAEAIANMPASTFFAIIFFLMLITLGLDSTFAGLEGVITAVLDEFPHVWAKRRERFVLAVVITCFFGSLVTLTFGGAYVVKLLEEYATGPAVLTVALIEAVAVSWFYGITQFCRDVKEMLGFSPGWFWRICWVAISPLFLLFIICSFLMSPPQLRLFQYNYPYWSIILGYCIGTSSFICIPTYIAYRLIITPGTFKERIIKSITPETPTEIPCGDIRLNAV

[4] = target: T1, Sodium-dependent noradrenaline transporter; test: In vitro binding affinity against human norepinephrine transporter in human embryonic kidney cell line by using [125I]-RTI-55 radioligand; format: cell-based
[5] = target: T2, Sodium-dependent dopamine transporter; test: In vitro binding affinity against human dopamine transporter in dog kidney cell line by using [125I]RTI-55 as radioligand; format: cell-based
Method in brief: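 Membranes of MDCK cells stably expressing hDAT, grown in DMEM/10% FBS/geneticin. […] Competitor 12 concentrations 10⁻¹³–10⁻⁵ M in triplicate; GF/B filtration, gamma counting; Ki as geometric mean of ≥3 assays.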

[6] = target: T2, Sodium-dependent dopamine transporter; test: In vitro binding affinity against human dopamine transporter in dog kidney cell line using [125I]RTI-55 as radioligand; format: cell-based
[7] = target: T1, Sodium-dependent noradrenaline transporter; test: In vitro binding affinity against human norepinephrine transporter in human embryonic kidney cell line using [125I]RTI-55 as radioligand; format: cell-based

| SMILES | Ki [1] [nM] | Ki [2] [nM] | Ki [3] | Ki [4] [nM] | Ki [5] [nM] | Ki [6] [nM] | Ki ([6]; kidney) [nM] | Ki [7] [nM] |
| --- | --- | --- | --- | --- | --- | --- | --- | --- |
| CN1C2CCC1C(C(=O)Oc1ccccc1)C(c1ccc(Cl)cc1)C2 (centres undefined) | 242 | 5.25 | 390 nM |  |  |  |  |  |
| COC(=O)C1C2CCC(CC1c1ccc(C=C(Br)Br)cc1)N2 (centres undefined) |  |  | 0.08 nM | 5.6 | 5.6 |  |  |  |
| COC(=O)C1C(c2ccc(/C=C\Br)cc2)CC2CCC1N2C (centres undefined) |  |  | 0.08 nM | 111 | 3.1 |  |  |  |
| COC(=O)C1C2CCC(CC1c1ccc(/C=C\Br)cc1)N2 (centres undefined) |  |  | 0.04 nM | 2.5 | 3.9 |  |  |  |
| COC(=O)C1C2CCC(CC1c1ccc(I)cc1)N2 (centres undefined) | 7.5 |  | 0.36 nM |  | 0.69 |  |  |  |
| COC(=O)C1C(c2ccc(C=C(Br)Br)cc2)CC2CCC1N2C (centres undefined) |  |  | 1.35 nM | 161 | 6.73 |  |  |  |
| COC(=O)C1C(c2ccc(/C=C\I)cc2)CC2CCC1N2C (centres undefined) |  |  | 0.11 nM | 450 | 22 |  |  |  |
| COC(=O)[C@@H]1C2CC[C@H](C[C@@H]1c1ccc(I)cc1)N2C | 36 |  | 4.2 nM |  | 1.3 |  |  |  |
| COC(=O)C1C2CCC(CC1c1ccc(/C=C\I)cc1)N2 (centres undefined) |  |  | 0.05 nM and 0.04 nM (2×) |  | 3.5 | 15 | 15 | 24 |
